According to PubChem BioAssay AID638 (SRMLSC, 2007):

test system: E. coli BW25113 wild type growth inhibition, OD615; assay: wild-type E. coli BW25113 antibacterial activity – OD615, dose response (AID 638)
Method in brief: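 Assay system: E. coli BW25113 wild type. Doses: compound concentration series. Timing: 20 h compound exposure, 37 °C. Technique: OD615 absorbance. Medium: LB broth containing kanamycin at 50 µg/mL. Benchmarks: chloramphenicol at 30 µM final as inhibition control. Measure: IC50 from 4-parameter logistic, bounds fixed 0–100%.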

Going from `CN1CCN(c2c(F)cc3c(=O)c(C(=O)O)cn4c3c2SCC4)CC1` to `COc1c(N2CCNC(C)C2)c(F)cc2c(=O)c(C(=O)O)cn(C3CC3)c12` (centres undefined), the IC50 falls from 1.1 µM to under 0.195 µM.

Going from `CN(C)[C@@H]1C(=O)C(C(N)=O)=C(O)[C@@]2(O)C(=O)C3=C(O)c4c(O)ccc(Cl)c4[C@@H](O)[C@H]3C[C@@H]12` to `NC1C2CN(c3nc4c(cc3F)c(=O)c(C(=O)O)cn4-c3ccc(F)cc3F)CC12` (centres undefined), the IC50 falls from 0.609 µM to under 0.195 µM. The second is the more potent here.

`COc1cccc(C(=O)Nc2nnc(-c3cccs3)o2)c1` and `Cc1ccsc1C(=O)Nc1nnc(-c2ccco2)o1` are within 1.5-fold of each other in IC50: 79.6 µM for the first, 60.3 µM for the second.

Compared with `C=CCNc1ncnc2c1[nH]c1ccc(C)cc12`, `Oc1c(CN2CCCCC2)cc(Br)c2cccnc12` is 1.7-fold higher in IC50: 35.4 µM for the first, 61.3 µM for the second. The first is the more potent here.

First: O=C(Nc1cccc(Cl)c1)Nc1nccs1
Second: N#Cc1ccc(NC(=O)Nc2ccc(Cl)cc2)cc1
The IC50 of the first is 2-fold higher: 96.1 µM for the first, 49.2 µM for the second.

First: O=c1ccsn1Cc1ccccc1
Second: O=C(Nc1nnc(-c2ccccc2)o1)c1ccc(Cl)cc1
The IC50 of the first is 4.3-fold lower: 23.6 µM for the first, 102 µM for the second.

First: CCn1cc(C(=O)NCc2ccc3c(c2)OCO3)c(=O)c2cc(F)c(N3CCN(C)CC3)cc21
Second: CCn1cc(C(=O)Nc2nncs2)c(=O)c2cc(F)c(N3CCN(C(=O)c4ccco4)CC3)cc21
The IC50 of the first is 2.7-fold lower: 28.2 µM for the first, 75.6 µM for the second.

Compared with `COc1cc(Cc2cnc(N)nc2N)cc(OC)c1OC`, `CCCCOc1ccc(NC2=NC3(CCCCC3)N=C(N)N2)cc1` is 130-fold higher in IC50: 0.688 µM for the first, 89 µM for the second.

First: c1ccc(-c2cccc(-c3ccccn3)n2)nc1
Second: O=S1(=O)Nc2c(ccc3cccnc23)-c2ccccc21
The IC50 of the first is 2.5-fold higher: 66.8 µM for the first, 26.8 µM for the second. The second is the more potent here.

Compared with `CC(=O)c1c(C)n([O-])c2ccccc2[n+]1=O`, `CCSc1nnc(NC(=O)c2ccccn2)s1` is 4.8-fold higher in IC50: 19.5 µM for the first, 92.8 µM for the second.

`CO[C@@]1(NC(=O)Cc2cccs2)C(=O)N2C(C(=O)O)=C(COC(N)=O)CS[C@@H]21` and `CC(=O)OCC1=C(C(=O)O)N2C(=O)[C@@H](NC(=O)Cc3cccs3)[C@H]2SC1` are within 1.5-fold of each other in IC50: 7.91 µM for the first, 10.6 µM for the second.

`CCn1cc(C(=O)O)c(=O)c2cc(F)c(N3CCN(C(=O)Nc4ccccc4)CC3)cc21` and `CCC(=O)N1CCN(c2cc3c(cc2F)c(=O)c(C(=O)O)cn3CC)CC1` are within 1.5-fold of each other in IC50: 2.28 µM for the first, 3.16 µM for the second.
